Reference: ChEMBL document CHEMBL3272019, “Synthesis and some properties and antitumor effects of the actinomycin lactam analog, (di(1-L-alpha, beta-diaminopropionic))actinomycin D1” (1976)
≈ marks a conversion by molar mass, not a printed value. Calls of active or inactive are those of the source. The rule behind the calls is not given here.

Legend:
L1210 [1] = test: Antitumor activity against mouse L1210 cells allografted in BDF1 mouse assessed as increase in lifespan at 0.15 mg/kg/injection, ip administered intermittently on days 1, 5 and 9; format: functional; conditions: route intraperitoneal
B16 [2] = test: Antitumor activity against mouse B16 cells allografted in BDF1 mouse assessed as mean survival time at 0.05 mg/kg/injection, ip administered as single dose (reference value: 28 days); format: functional; conditions: route intraperitoneal
Procedure, shortened: (§1)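 B16 melanoma in mice, standard screening method. Schedules were daily on days 1–9, on days 1, 5 and 9, or a single day-1 injection, each over a four- to fivefold dose range. Survival time (range of individual deaths) was recorded, percent increase in life-span computed against untreated controls, and survivors tallied.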

B16 [3] = test: Antitumor activity against mouse B16 cells allografted in BDF1 mouse assessed as increase in life span at 0.075 mg/kg/injection, ip administered intermittently on days 1, 5 and 9 measured on day 60; format: functional; conditions: 1440 h, route intraperitoneal; procedure, shortened: as §1
P388 [4] = test: Antitumor activity against mouse P388 cells allografted in BDF1 mouse assessed as increase in life span at 0.1 mg/kg/injection, ip administered daily for 9 days measured on day 60; format: functional; conditions: route intraperitoneal
Procedure, shortened: (§2)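 P388 leukaemia: 10⁶ cells implanted ip on day 0 into groups of eight male BDF mice. Dosing was ip daily on days 1–9, on days 1, 5 and 9, or as a single day-1 dose, over four- to fivefold dose ranges. Median survival time (range of deaths) and percent increase in life-span were recorded, with survivors/total counted at day 60.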

P388 [5] = test: Antitumor activity against mouse P388 cells allografted in BDF1 mouse assessed as mean survival time at 0.1 mg/kg/injection, ip administered daily for 9 days (reference value: 10.5 days); format: functional; conditions: route intraperitoneal; procedure, shortened: as §2
Sarcina = test: Antibacterial activity against Sarcina subflava assessed as growth inhibition; format: functional
P388 [6] = test: Antitumor activity against mouse P388 cells allografted in BDF1 mouse assessed as mean survival time at 0.15 mg/kg/injection, ip administered intermittently on days 1, 5 and 9 (reference value: 10.5 days); format: functional; conditions: route intraperitoneal; procedure, shortened: as §2
B16 [7] = test: Antitumor activity against mouse B16 cells allografted in BDF1 mouse assessed as mean survival time at 0.075 mg/kg/injection, ip administered intermittently on days 1, 5 and 9 (reference value: 28 days); format: functional; conditions: route intraperitoneal; procedure, shortened: as §1
L1210 [8] = test: Antitumor activity against mouse L1210 cells allografted in BDF1 mouse assessed as increase in life span at 0.2 mg/kg/injection, ip administered as single dose; format: functional; conditions: route intraperitoneal
Calf thymus DNA [9] = test: Binding affinity to calf thymus DNA at 37.1 uM by visible and near-UV CD spectrophotometry; format: nucleic-acid assay; conditions: Bos taurus
Procedure, shortened: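 Visible/near-UV CD of 37.1 µM drug, free and with calf thymus DNA at 0.53 mM nucleotide phosphorus, in 0.01 M sodium phosphate pH 7.0 at about 23°. Tandem 1-cm quartz cells were used. Concentration was fixed from absorbance at 440 nm (ε 23585 M⁻¹ cm⁻¹).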

P388 [10] = test: Antitumor activity against mouse P388 cells allografted in BDF1 mouse assessed as increase in life span at 0.15 mg/kg/injection, ip administered intermittently on days 1, 5 and 9 measured on day 60; format: functional; conditions: 1440 h, route intraperitoneal; procedure, shortened: as §2
[11] = tested on: Pseudoalteromonas phage PM2; test: Binding affinity to bacteriophage PM2 DNA at 25 uM by visible and near-UV CD spectrophotometry
Procedure, shortened: (§3)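 CD spectra, visible and near-UV, of 25.0 µM drug alone and with DNA (calf thymus or PM2, 0.52 mM as nucleotide phosphorus) in 0.01 M sodium phosphate, pH 7.0. Recorded at about 23° in tandem 1-cm cylindrical quartz cells. Drug concentration was set spectrophotometrically at 440 nm.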

P388 [12] = test: Antitumor activity against mouse P388 cells allografted in BDF1 mouse assessed as increase in life span at 0.2 mg/kg/injection, ip administered as single dose measured on day 60; format: functional; conditions: 1440 h, route intraperitoneal; procedure, shortened: as §2
Calf thymus DNA [13] = test: Binding affinity to calf thymus DNA at 25 uM by visible and near-UV CD spectrophotometry; format: nucleic-acid assay; conditions: Bos taurus; procedure, shortened: as §3
B16 [14] = test: Antitumor activity against mouse B16 cells allografted in BDF1 mouse assessed as mean survival time at 0.05 mg/kg/injection, ip administered daily for 9 days (reference value: 28 days); format: functional; conditions: route intraperitoneal; procedure, shortened: as §1
L1210 [15] = test: Antitumor activity against mouse L1210 cells allografted in BDF1 mouse assessed as increase in life span at 0.0125 mg/kg/injection, ip administered daily for 9 days; format: functional; conditions: 216 h, route intraperitoneal
P388 [16] = test: Antitumor activity against mouse P388 cells allografted in BDF1 mouse assessed as mean survival time at 0.2 mg/kg/injection, ip administered as single dose (reference value: 10.5 days); format: functional; conditions: route intraperitoneal; procedure, shortened: as §2
L1210 [17] = test: Antitumor activity against mouse L1210 cells allografted in BDF1 mouse assessed as mean survival time at 0.15 mg/kg/injection, ip administered intermittently on days 1, 5 and 9 (reference value: 9.6 days); format: functional; conditions: route intraperitoneal
Bacillus subtilis = test: Antibacterial activity against Bacillus subtilis Marburg assessed as growth inhibition; format: functional
L1210 [18] = test: Antitumor activity against mouse L1210 cells allografted in BDF1 mouse assessed as mean survival time at 0.2 mg/kg/injection, ip administered as single dose (reference value: 9.6 days); format: functional; conditions: route intraperitoneal
B16 [19] = test: Antitumor activity against mouse B16 cells allografted in BDF1 mouse assessed as increase in life span at 0.05 mg/kg/injection, ip administered daily for 9 days measured on day 60; format: functional; conditions: route intraperitoneal; procedure, shortened: as §1
Staphylococcus aureus = test: Antibacterial activity against Penicillin-resistant Staphylococcus aureus assessed as growth inhibition; format: functional
L1210 [20] = test: Antitumor activity against mouse L1210 cells allografted in BDF1 mouse assessed as mean survival time at 0.0125 mg/kg/injection, ip administered daily for 9 days (reference value: 9.6 days); format: functional; conditions: route intraperitoneal
B16 [21] = test: Antitumor activity against mouse B16 cells allografted in BDF1 mouse assessed as increase in life span at 0.05 mg/kg/injection, ip administered as single dose measured on day 60; format: functional; conditions: 1440 h, route intraperitoneal; procedure, shortened: as §1

Cc1c2oc3c(C)ccc(C(=O)N[C@H]4CNC(=O)[C@H](C(C)C)N(C)C(=O)CN(C)C(=O)[C@@H]5CCCN5C(=O)[C@@H](C(C)C)NC4=O)c3nc-2c(C(=O)N[C@H]2CNC(=O)[C@H](C(C)C)N(C)C(=O)CN(C)C(=O)[C@@H]3CCCN3C(=O)[C@@H](C(C)C)NC2=O)c(N)c1=O
ILS at 0.15 mg/kg (L1210 [1]): 14% | MST (B16 [2]): 29 days | ILS at 0.075 mg/kg (B16 [3]): 14% | ILS at 0.1 mg/kg (P388 [4]): 38% | MST (P388 [5]): 14.5 days | MIC (Sarcina): 0.35 µg/mL (≈ 0.286 µM) | MST (P388 [6]): 14 days | MST (B16 [7]): 32 days | ILS at 0.2 mg/kg (L1210 [8]): 22% | Activity (Calf thymus DNA [9]): Active | ILS at 0.15 mg/kg (P388 [10]): 33% | Activity [11]: Active | ILS at 0.2 mg/kg (P388 [12]): 33% | Activity (Calf thymus DNA [13]): Active | MST (B16 [14]): 30 days | ILS at 0.0125 mg/kg (L1210 [15]): 17% | MST (P388 [16]): 14 days | MST (L1210 [17]): 11 days | MIC (Bacillus subtilis): 0.9 µg/mL (≈ 0.734 µM) | IC50 (Bacillus subtilis; read-out: ID50 (the source's name)): 0.4 µg/mL (≈ 0.326 µM) | MST (L1210 [18]): 11.8 days | ILS at 0.05 mg/kg (B16 [19]): 7% | MIC (Staphylococcus aureus): 0.35 µg/mL (≈ 0.286 µM) | MST (L1210 [20]): 11.2 days | ILS at 0.05 mg/kg (B16 [21]): 4%
